Screening results deposited in PubChem by several laboratories.
This is a sample that favours compounds with a hit; in the whole collection about 3.1% have one here.
rCAG RNA binder: binds r(CAG) RNA repeats; 370,000 tested, 1.3% active; inhibition, % at 3 µM; r(CAG) RNA repeat, TO-PRO-1 dye displacement fluorescence;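 active = inhibition above the plate cutoff, the mean of all test compounds on that plate plus 3 SD, cut at about 35% in these data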;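 note: 0% = DMSO alone and 100% = 100 µM mitoxantrone as full dye displacement; higher means more dye released from RNA so lower well fluorescence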
LEDGF integ inh: blocks HIV-1 LEDGF/p75-dependent DNA integration; TR-FRET IN-LEDGF/p75 DNA integration, Eu/Cy5; inhibition, % at 3.7 µM; 370,000 tested, 0.64% active;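 active = inhibition above the screen-wide mean plus 3 SD, cut at about 13% in these data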;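 note: signal is the Cy5 over europium emission ratio at 671 and 618 nm; 0% = plate median of compound wells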
ATG4B inh: blocks human ATG4B protease cleavage of LC3 substrate; Q9Y4P1; ATG4B cleavage of LC3-PLA2, NBD-HPC fluorescence, 1 h; inhibition, % at 8.33 µM; 340,000 tested, 0.51% active; in the data active = inhibition above about 40%
Target sequence (Q9Y4P1 whole entry, looked up): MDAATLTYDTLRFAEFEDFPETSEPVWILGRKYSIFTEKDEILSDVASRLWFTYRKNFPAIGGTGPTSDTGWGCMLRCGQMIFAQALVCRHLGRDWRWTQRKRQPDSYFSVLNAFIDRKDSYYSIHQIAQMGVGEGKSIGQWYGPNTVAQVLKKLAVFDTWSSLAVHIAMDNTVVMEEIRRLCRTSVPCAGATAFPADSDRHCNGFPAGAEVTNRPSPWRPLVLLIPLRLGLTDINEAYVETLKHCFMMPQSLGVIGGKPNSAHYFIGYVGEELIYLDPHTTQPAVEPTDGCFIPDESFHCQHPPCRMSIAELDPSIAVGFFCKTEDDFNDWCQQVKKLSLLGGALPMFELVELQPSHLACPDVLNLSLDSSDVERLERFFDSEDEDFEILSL
CSN inh: blocks human CSN-mediated cullin deneddylation | Q92905 | AID 651999 | inhibition, % at 12.5 µM | 360,000 tested, 0.38% active | Purified CSN, SCF-Nedd8-OG deneddylation, fluorescence polarization;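 active = pattern-corrected inhibition above about 35%, with an unprinted fluorescence ratio check between 0.5 and 1.5, limit read from the data, passing the limit was not always enough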;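 note: 0% = enzyme with substrate and 100% = substrate without enzyme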
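Schedule: reaction 90 min, room temperature / Assay system: HEK293T-derived human Csn5 enzyme / Input: Csn5 at 0.24 nM final / Measure: inhibition of Csn5 cleavage, % / Control set: substrate-only high control, full reaction low control / Technique: fluorescence polarization of the substrate / Buffer or medium: Tris/NaCl/DTT buffer, pH 7.5 / Reagent: SCFSkp2-Nedd8OG substrate at 10 nM final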
MBD2 inh: blocks human MBD2 binding to methylated DNA | TR-FRET, MBD2 binding to methylated oligonucleotide | AID 686964 | Q9UBB5 | inhibition, % at 4.4 µM | 370,000 tested, 0.31% active; in the data active = inhibition above about 13%
UHRF1 MBD2 ctr: blocks human UHRF1 binding to methylated DNA; Q96T88; UHRF1 binding to methylated oligo, TR-FRET; inhibition, % at 4.4 µM; 370,000 tested, 0.75% active; AID 687016; in the data active = inhibition above about 21%;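 note: UHRF1 SRA domain binding a hemimethylated CpG hairpin DNA probe; 0% = median of test compound wells and 100% = reference inhibitor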
The depositor's hits bear a star; · = no result given.

SMILES	rCAG RNA binder	LEDGF integ inh	ATG4B inh	CSN inh	MBD2 inh	UHRF1 MBD2 ctr
COC(=O)C1CN(Cc2ccccc2)CCS(=O)(=O)N1Cc1ccccc1F (stereo unspecified)	1	0	·	·	-5	-1
CC(=O)N1CCc2c(sc(NC(=O)C3CC3)c2-c2nc3ccccc3s2)C1	18	3	-15	44*	-1	-7
Cc1ccccc1C(=O)N(Cc1ccccn1)CC1CCCO1 (stereo unspecified)	2	-2	·	·	0	-1
Cc1ccc(S(=O)(=O)Nc2nc3ccc(N)cc3s2)cc1	11	-3	-5	7	-8	0
O=c1n(Cc2ccccc2)nc2n1-c1ccccc1SC2	-4	2	38	-2	-1	5
O=c1oc(-c2cccs2)nc2sc3c(c12)CCCC3	0	-3	-5	-1	2	13
O=C1NC(=O)C(CC(=O)N(Cc2cccs2)C2(C(=O)NC3CCCC3)CCCCC2)N1 (stereo unspecified)	0	3	-2	3	5	23*
Cc1ccc(SC(CC(=O)c2ccc(F)cc2)C(=O)O)cc1 (stereo unspecified)	1	4	3	4	5	0
COc1ccc(C(=O)COC(=O)/C=C/c2ccccc2)cc1	-3	0	0	2	-2	-1
Cc1ccc(Cc2c(-c3ccc(C)cc3)nc3cc(C)ccn23)cc1	4	0	·	1	6	23*
O=C(NCc1ccccc1)OCCCN1C(=O)CCC12CCCCC2	0	-5	·	·	1	0
COc1ccc(S[C@]2(C(=O)NC3CC3)CC(=O)N[C@@H]2c2ccc(OC)cc2)cc1	2	5	·	·	7	0
Cc1ccn2c(CC(C)(C)C)c(-c3ccc(F)cc3)nc2c1	0	8	·	4	4	22*
O=C1C(=Cc2ccc(Br)o2)C(=O)c2ccccc21	·	·	69*	50	·	·
Oc1cccc(C=NCc2ccccc2)c1O	19	65*	25	15	-1	7
COc1ccc(C(C)=O)cc1CSCC(=O)O	3	1	0	-3	3	-1
O=C(Cc1ccccc1)N/N=C/c1cc(Br)cc(Cl)c1O	14	-6	11	-3	1	58*
CCOC(=O)[C@]12CCCCC/C=C\1N(CCc1ccc(Cl)cc1)C(=O)[C@H]2CC(=O)N1CCCC1	-1	0	·	·	1	-1
COc1cc(NS(=O)(=O)c2ccc(NC(=O)/C(=C\c3ccccc3OC)NC(=O)c3ccccc3)cc2)nc(OC)n1	63*	4	-9	1	0	-1
N#CCc1cccnc1Sc1ccc(Cl)cc1	-2	1	-6	-3	2	26*
CCCC(=O)OC12CCCN(C1)/C(=C/c1cccc(OC)c1)C2 (stereo unspecified)	-4	1	·	·	-4	3
CN1CCN(C2CN(Cc3cn(Cc4ccc(C(F)(F)F)cc4)nn3)S(=O)(=O)C2)CC1 (stereo unspecified)	3	2	·	-3	4	25*
CC[C@]12c3[nH]c4ccc(Cl)cc4c3CCN1C(=O)[C@@H](CC(=O)NCCN1CCOCC1)C[C@@H]2C(=O)N1CCN(C(=O)c2ccco2)CC1	1	5	-12	95*	-2	-1
Cc1occc1C(=O)N(Cc1nc(-c2ccccc2)no1)C(C)C	-2	12	1	6	5	24*
C#CCOCCOCCOCCNc1nc(N2CCN(C(=O)CCCCCCCCCCNC(=O)Cn3cc(CCCCCN)nn3)CC2)nc(N2CCN(C(=O)CCCCCCCCCCNC(=O)Cn3cc(CCCCCN)nn3)CC2)n1	·	·	16	60*	·	·
SMILES	rCAG RNA binder	LEDGF integ inh	ATG4B inh	CSN inh	MBD2 inh	UHRF1 MBD2 ctr
CCn1c(SCC(=O)c2ccc(-c3ccccc3)cc2)nnc1-c1ccccc1OC	5	6	·	·	-5	-3
O=C(NN1CC(C(=O)OCc2ccccc2F)CC1=O)c1ccccc1 (stereo unspecified)	-5	0	4	0	5	22*
COc1ccc(S(=O)(=O)Nc2c(C(=O)O)[nH]c3ccc(OC)cc23)cc1	25	0	-2	2	2	-3
CCOC(=O)C1=C(O)/C(=C\c2cccs2)N=C1C	5	4	7	-4	0	5
CCN(C[C@H]1N[C@@](C)(C(=O)OC)[C@H]2C(=O)N(C)C(=O)[C@@H]12)S(=O)(=O)c1ccc(C(F)(F)F)cc1	-1	8	6	2	5	22*
O=C(c1[nH]c(C(F)(F)F)nc1-c1ccccc1)N1CCCN(Cc2ccc(F)cc2)CC1	13	-2	·	76*	2	8
O=C(Cc1nnc(NC(=O)Nc2ccc(F)cc2)s1)NCc1ccccc1	22	2	0	3	-7	0
COc1cc(-c2cc(O)c(-c3ccc4ccccc4n3)c(=O)[nH]2)cc(OC)c1OC	7	1	-8	58*	-8	-8
Cc1nn(-c2ccccc2)c(Cl)c1/C=N/NC(=O)c1ccccc1F	-5	-4	-3	-2	1	0
CCC(C)N(C(=O)COC(=O)CNC(=O)c1sc2ccccc2c1Cl)C1CCS(=O)(=O)C1 (stereo unspecified)	-1	-3	-2	0	4	21*
CC1(C)OC(=O)C2=C(CC(CCc3ccccc3)OC2CCc2ccccc2)O1 (stereo unspecified)	2	4	·	·	-1	21*
O=C1NC(Cc2cnc[nH]2)C(=O)N2CCCC12 (stereo unspecified)	0	-3	·	·	0	-1
Cn1c(CN2CCCC2)c(C#N)c2ccccc21	-4	-3	-3	-3	-4	65*
COc1ccc(NC(=S)NN2CCN(C)CC2)cc1OC	2	3	0	-2	-1	22*
CC(C)N1CCC(C)(C(=O)Nc2cccc(Oc3ccccc3)c2)C1 (stereo unspecified)	0	-3	·	-1	-1	31*
Cc1cc(Cl)ccc1OCC(=O)OCC(=O)NCCNC(=O)COC(=O)COc1ccc(Cl)cc1C	4	20*	-13	4	-5	-1
CCS(=O)(=O)Nc1ccc2c(c1)C(=O)N(C)[C@@H]1CC[C@H](CC(=O)NCCCN3CCOCC3)O[C@H]1CO2	1	-1	·	·	-1	5
Clc1cc(Cl)c2nc(N3CCCC3)sc2c1	8	-11	7	41*	2	6
O=C(OCC(=O)N1CCCc2ccccc21)c1ccc(Br)o1	-3	-2	7	-5	-5	-1
CCC(C)n1c(SC(C)C#N)nc2ccccc2c1=O (stereo unspecified)	-4	-1	29	8	-1	28*
O=[N+]([O-])c1cccc(OC[C@@H](O)CN2CCC(C(O)(c3ccccc3)c3ccccc3)CC2)c1	1	0	·	·	1	0
CCC[C@H]1[C@@H](OC(=O)N2CCN(c3ccccc3)CC2)CC[C@@]23CCCN2C(=O)CCC[C@@H]13	·	3	·	·	4	-2
